Experiments:
[1] = Plasma clearance in patient with severe renal impairment at 200 mg, po administered as single dose; assay type: ADME, organism-based; conditions: human
In short: (§1)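 Apparent total oral plasma clearance (CL/F) = dose/AUC0-∞. AUC was obtained noncompartmentally from plasma LC-MS/MS concentrations sampled up to 48 h after a single oral dose.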

[2] = Cmax in patient with moderate renal impairment at 400 mg, po administered as single dose; assay type: ADME, organism-based; parameters: dose 400 mg, route oral; conditions: human, in vivo
In short: (§2)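 Plasma telbivudine after one oral dose, sampled predose through 48 h and quantified by validated LC-MS/MS (LLOQ 10 ng/ml, transition 243.0→127.1 m/z). Cmax was read directly from the observed concentration-time data.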

[3] = Terminal half life in healthy human at 200 to 800 mg/day administered as single dose; assay type: ADME, organism-based; conditions: in vivo, read-out: beta t1/2 (converted)
Hepatitis B virus [4] = experiment: Antiviral activity against HBV in HBeAg-positive patient with chronic viral infection assessed as log reduction of serum viral DNA copies/ml at 60 mg/day after 6 to 12 weeks; assay type: functional
Homo sapiens [5] = experiment: AUC (0 to infinity) in human with normal renal function at 600 mg, po administered as single dose; assay type: ADME, organism-based, Plasma; parameters: dose 600 mg, route oral, time infinity; conditions: in vivo
In short: (§3)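 Single oral telbivudine dose. Heparinized blood was drawn predose and up to 48 h postdose, with extra paired dialyzer samples for predialysis dosing. Plasma was stored at –20°C and assayed by validated HPLC-MS/MS (LLOQ 10 ng/ml, range 10–5,000 ng/ml). Noncompartmental analysis: AUC0-t by linear trapezoidal rule to last measurable concentration; AUC0-∞ = AUC0-t + Ct/kel.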

[6] = Tmax in patient with mild renal impairment at 600 mg, po administered as single dose; assay type: ADME, organism-based; conditions: human, in vivo
In short: (§4)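 Single oral dose. Plasma was frozen at –20°C. Assay by validated HPLC-MS/MS (LLOQ 10 ng/ml, calibration 10–5,000 ng/ml, m/z 243.0→127.1). Tmax was read directly from the concentration-time data, with noncompartmental analysis.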

[7] = Plasma clearance in human with normal renal function; assay type: ADME, organism-based
[8] = AUC (0 to infinity) in patient with severe renal impairment at 200 mg, po administered as single dose; assay type: ADME, organism-based; parameters: dose 200 mg, route oral, time infinity; conditions: human, plasma; in short: as §3
Homo sapiens [9] = experiment: Plasma clearance in human with normal renal function at 600 mg, po administered as single dose; assay type: ADME, organism-based; conditions: in vivo; in short: as §1
[10] = AUC (0 to infinity) in patient with end-stage renal disease at 200 mg, po administered as two single doses 2 hrs before dialysis separated by 1 week washout period; assay type: ADME, organism-based; parameters: dose 200 mg, route oral, time infinity; conditions: human, plasma; in short: as §3
[11] = Elimination half life in patient with moderate renal impairment at 400 mg, po administered as single dose; assay type: ADME, organism-based; conditions: human, in vivo, read-out: beta t1/2 (converted)
In short: (§5)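 Half-lives came from noncompartmental analysis of plasma LC-MS/MS concentrations over 48 h after a single oral dose. Terminal and initial-decline t1/2 were calculated as 0.693/k, with each rate constant derived by stripping and linear regression.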

[12] = AUC (0 to t) in patient with end-stage renal disease at 200 mg, po disease as two single doses 2 hrs before dialysis separated by 1 week washout period; assay type: ADME, organism-based; conditions: human, plasma; in short: as §3
[13] = AUC (0 to t) in patient with mild renal impairment at 600 mg, po administered as single dose; assay type: ADME, organism-based; conditions: human, plasma; in short: as §3
[14] = Renal clearance in patient with mild renal impairment at 600 mg, po administered as single dose; assay type: ADME, organism-based, Kidney; conditions: human, in vivo, read-out: CL_renal (converted)
In short: (§6)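 Renal clearance = Au0-t/AUC0-t, where Au0-t is the cumulative unchanged drug in urine collected over 0–48 h. Plasma and urine were assayed by validated HPLC-MS/MS after a single oral dose.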

[15] = Elimination half life in human with normal renal function at 600 mg, po administered as single dose; assay type: ADME, organism-based; conditions: in vivo, read-out: beta t1/2 (converted); in short: as §5
[16] = AUC (0 to infinity) in patient with moderate renal impairment at 400 mg, po administered as single dose; assay type: ADME, organism-based; parameters: dose 400 mg, time infinity, route oral; conditions: human, plasma; in short: as §3
[17] = AUC (0 to t) in patient with moderate renal impairment at 400 mg, po administered as single dose; assay type: ADME, organism-based; conditions: human, plasma; in short: as §3
[18] = Initial decline half life in patient with moderate renal impairment at 400 mg, po administered as single dose; assay type: ADME, organism-based; conditions: human, in vivo, read-out: alphat1/2 (converted); in short: as §5
[19] = Plasma clearance in patient with end-stage renal disease at 200 mg, po administered as two single doses 2 hrs before dialysis separated by 1 week washout period; assay type: ADME, organism-based; conditions: human; in short: as §1
[20] = Mean cumulative urine excretion level in patient with severe renal impairment at 200 mg, po administered as single dose; assay type: ADME, organism-based; conditions: human, read-out: Activity
In short: (§7)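 Urine collected at –2 to 0 h predose and at 0–4, 4–8, 8–12, 12–24 and 24–48 h after a single oral dose. Unchanged telbivudine measured by validated HPLC-MS/MS (LLOQ 30 ng/ml, calibration 30–5,000 ng/ml), and amounts were summed cumulatively.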

[21] = Tmax in patient with severe renal impairment at 200 mg, po administered as single dose; assay type: ADME, organism-based; conditions: human, in vivo; in short: as §4
[22] = Oral bioavailability in human with normal renal function; assay type: ADME, organism-based; conditions: in vivo
[23] = Plasma clearance in patient with mild renal impairment at 600 mg, po administered as single dose; assay type: ADME, organism-based; conditions: human; in short: as §1
[24] = Renal clearance in patient with moderate renal impairment at 400 mg, po administered as single dose; assay type: ADME, organism-based, Kidney; conditions: human, in vivo, read-out: CL_renal (converted); in short: as §6
Hepatitis B virus [25] = experiment: Antiviral activity against HBV in HBeAg-positive patient with chronic viral infection assessed as log reduction of serum viral DNA copies/ml at 60 mg/day after 4 weeks; assay type: functional
[26] = Cmax in patient with end-stage renal disease at 200 mg, po administered as two single doses 2 hrs before dialysis separated by 1 week washout period; assay type: ADME, organism-based; parameters: dose 200 mg, route oral; conditions: human, in vivo; in short: as §2
[27] = Mean cumulative urine excretion level in patient with moderate renal impairment at 400 mg, po administered as single dose; assay type: ADME, organism-based; conditions: human, read-out: Activity; in short: as §7
[28] = Cmax in patient with end-stage renal disease at 200 mg, po administered as two single doses within 2 hrs of after completion of dialysis separated by 1 week washout period; assay type: ADME, organism-based; parameters: dose 200 mg, route oral; conditions: human, in vivo; in short: as §2
[29] = AUC (0 to t) in human with normal renal function at 600 mg, po administered as single dose; assay type: ADME, organism-based; conditions: plasma; in short: as §3

Structure (SMILES): Cc1cn([C@@H]2C[C@@H](O)[C@H](CO)O2)c(=O)[nH]c1=O [TELBIVUDINE]
- CL/F [1]: 118 mL/min
- Cmax [2]: 2800 ng/mL
- half-life [3]: 40 h
- Activity (Hepatitis B virus [4]): 6 mL⁻¹
- AUC (Homo sapiens [5]): 28500 ng·h/mL
- Tmax [6]: 4 h
- clearance [7]: 200 mL/min
- AUC(0-inf) [8]: 32500 ng·h/mL
- CL (Homo sapiens [9]): 7.6 L/h
- AUC(0-inf) [10]: 43400 ng·h/mL
- half-life [11]: 31.2 h
- AUC(0-t) [12]: 26500 ng·h/mL
- AUC(0-t) [13]: 29200 ng·h/mL
- CL renal [14]: 83.3 mL/min
- half-life [15]: 20.5 h
- AUC(0-inf) [16]: 36000 ng·h/mL
- AUC(0-t) [17]: 30100 ng·h/mL
- half-life [18]: 3.82 h
- CL/F [19]: 81.7 mL/min
- dose excreted [20]: 8%
- Tmax [21]: 4 h
- bioavailability [22]: 52%
- CL/F [23]: 345 mL/min
- CL renal [24]: 43.3 mL/min
- Activity (Hepatitis B virus [25]): 3.6 mL⁻¹
- Cmax [26]: 1200 ng/mL
- dose excreted [27]: 19.8%
- Cmax [28]: 2100 ng/mL
- AUC(0-t) [29]: 26500 ng·h/mL

Source: ChEMBL document CHEMBL1153546, “Pharmacokinetics of telbivudine in subjects with various degrees of renal impairment” (Antimicrob Agents Chemother, 2007)
